Values after ≈ are worked out from the molar mass of the structure shown. Active and inactive are the calls of the source. No cut-off for these calls is given here.
How the values were obtained:
[1] = Cytotoxicity against human SH-SY5Y cells assessed as cell viability at 1 uM measured after 48 hrs by MTT assay relative to control; type: cell-based; settings: read-out: Activity
SH-SY5Y [2] = experiment: Cytotoxicity against human SH-SY5Y cells measured after 48 hrs by MTT assay; type: cell-based
[3] = target: Nicotinamide phosphoribosyltransferase (Mus musculus, UniProt Q99KQ4); experiment: Inhibition of recombinant mouse wild-type NAMPT expressed in bacterial expression system using PRPP as substrate in presence of mouse NMNAT-3 measured for 1 hr by fluorescence assay
Outline: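 In vitro NAMPT enzymatic assay run as concentration-response curves, with IC50 derived from the curves. Mean ± SD of three independent experiments (n = 6).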

[4] = Kinetic aqueous solubility of the compound in 80:20 PBS/acetonitrile solution at 200 to 500 uM by HTS assay; type: physicochemical; settings: read-out: Kinetic_solubility
[5] = Permeability across apical side to basolateral side in human Caco2 cells at 30 uM after 4 hrs by HPLC analysis; type: ADME, cell-based; settings: caco-2, 4 h
Outline: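 Caco-2 monolayer used to measure apical-to-basal transfer, reported as % permeability and Papp. Terbutaline served as the positive control; n = 3.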

[6] = target: Nicotinamide phosphoribosyltransferase (Homo sapiens) (UniProt P43490); experiment: Inhibition of NAMPT in human SH-SY5Y cells assessed as reduction in NAD levels at 100 nM measured after 16 hrs by diaphorase and resazurin dye based fluorescence assay relative to control; type: cell-based
Outline: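 SH-SY5Y cells treated at 100 nM for 16 h, then NAD level reduction measured as % of control. Mean ± SD of two independent experiments (n = 6).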

[7] = Selectivity ratio of EC50 for cytotoxicity against human SH-SY5Y cells to IC50 for recombinant mouse wild-type NAMPT expressed in bacterial expression system; type: cell-based
4T1 [8] = experiment: Antitumor activity against mouse 4T1 cells implanted in BALB/c mouse assessed as reduction in tumour volume at 10 mg/kg, ip bid for 12 days by vernier caliper method; type: functional, organism-based
Outline: (§1)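 Tumour cells implanted in the mammary gland. Dosing began at day 14, once tumours were palpable, after randomization into vehicle and treated groups of 4 mice each. Compound given intraperitoneally at 10 mg/kg twice a day for 12 consecutive days. Data are means of two independent experiments.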

[9] = Toxicity in Crl:CD Sprague-Dawley rat retina at 200 mg/kg, po administered once daily for 5 days via gavage by hematoxylin and eosin staining based microscopic analysis; type: organism-based; settings: in vivo, 120 h
[10] = Half-life in human; type: ADME
[11] = Toxicity in Crl:CD Sprague-Dawley rat heart assessed as hypereosinophilia at 200 mg/kg, po administered once daily via gavage for 5 days by hematoxylin and eosin staining based microscopic analysis; type: organism-based; settings: in vivo, 120 h
[12] = Toxicity in Crl:CD Sprague-Dawley rat heart assessed as increase in cardiomyocytes cytoplasmic vacuolation at 200 mg/kg, po administered once daily for 5 days via gavage by hematoxylin and eosin staining based microscopic analysis; type: organism-based; settings: in vivo, 120 h
4T1 [13] = experiment: Antitumor activity against mouse 4T1 cells implanted in Balb/c mouse mouse assessed as inhibition of tumor metastasis at 10 mg/kg, ip bid for 12 days measured post last dose by crystal violet staining based thioguanine clonogenic assay; type: functional, organism-based; outline: as §1
4T1 [14] = experiment: Antitumor activity against mouse 4T1 cells implanted in BALB/c mouse assessed as reduction in tumor weight at 10 mg/kg, ip bid for 12 days; type: functional, organism-based; outline: as §1
[15] = Toxicity in Crl:CD Sprague-Dawley rat heart assessed as interstitial expansion at 200 mg/kg, po administered once daily for 5 days via gavage by hematoxylin and eosin staining based microscopic analysis; type: organism-based; settings: in vivo, 120 h
SH-SY5Y [16] = experiment: Cytotoxicity against human SH-SY5Y cells assessed as cell viability at 10 uM measured after 48 hrs by MTT assay relative to control; type: functional; settings: read-out: Activity
[17] = Toxicity in Crl:CD Sprague-Dawley rat retina at 100 mg/kg, ip administered once daily for 5 days by hematoxylin and eosin staining based microscopic analysis; type: organism-based; settings: in vivo, 120 h
[18] = Toxicity in Crl:CD Sprague-Dawley rat heart assessed as interstitial expansion at 100 mg/kg, ip administered once daily for 5 days by hematoxylin and eosin staining based microscopic analysis; type: organism-based; settings: in vivo, 120 h
[19] = Toxicity in Crl:CD Sprague-Dawley rat heart assessed as increase in cardiomyocytes cytoplasmic vacuolation at 100 mg/kg, ip administered once daily for 5 days by hematoxylin and eosin staining based microscopic analysis; type: organism-based; settings: in vivo, 120 h
[20] = Toxicity in Crl:CD Sprague-Dawley rat heart assessed as hypereosinophilia at 100 mg/kg, ip administered once daily for 5 days by hematoxylin and eosin staining based microscopic analysis; type: organism-based; settings: in vivo, 120 h
[21] = Kinetic aqueous solubility of the compound in 80:20 PBS/acetonitrile solution at 200 uM by HTS assay; type: physicochemical; settings: buffer

Chain of Nicotinamide phosphoribosyltransferase (Q99KQ4 whole entry): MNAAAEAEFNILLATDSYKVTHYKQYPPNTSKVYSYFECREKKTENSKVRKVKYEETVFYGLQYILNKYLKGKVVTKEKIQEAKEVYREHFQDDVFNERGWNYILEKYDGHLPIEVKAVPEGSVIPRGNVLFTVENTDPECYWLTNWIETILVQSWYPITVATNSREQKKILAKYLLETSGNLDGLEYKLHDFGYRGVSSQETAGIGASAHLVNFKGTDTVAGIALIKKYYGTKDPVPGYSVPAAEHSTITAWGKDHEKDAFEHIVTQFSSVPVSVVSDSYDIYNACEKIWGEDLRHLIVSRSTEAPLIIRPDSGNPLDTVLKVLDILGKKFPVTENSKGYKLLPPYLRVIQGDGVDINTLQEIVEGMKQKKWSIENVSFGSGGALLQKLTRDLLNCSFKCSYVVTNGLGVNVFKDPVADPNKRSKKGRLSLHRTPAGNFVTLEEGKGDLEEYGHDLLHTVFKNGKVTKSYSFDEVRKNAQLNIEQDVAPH
Chain of Nicotinamide phosphoribosyltransferase (Homo sapiens) (P43490 whole entry, looked up): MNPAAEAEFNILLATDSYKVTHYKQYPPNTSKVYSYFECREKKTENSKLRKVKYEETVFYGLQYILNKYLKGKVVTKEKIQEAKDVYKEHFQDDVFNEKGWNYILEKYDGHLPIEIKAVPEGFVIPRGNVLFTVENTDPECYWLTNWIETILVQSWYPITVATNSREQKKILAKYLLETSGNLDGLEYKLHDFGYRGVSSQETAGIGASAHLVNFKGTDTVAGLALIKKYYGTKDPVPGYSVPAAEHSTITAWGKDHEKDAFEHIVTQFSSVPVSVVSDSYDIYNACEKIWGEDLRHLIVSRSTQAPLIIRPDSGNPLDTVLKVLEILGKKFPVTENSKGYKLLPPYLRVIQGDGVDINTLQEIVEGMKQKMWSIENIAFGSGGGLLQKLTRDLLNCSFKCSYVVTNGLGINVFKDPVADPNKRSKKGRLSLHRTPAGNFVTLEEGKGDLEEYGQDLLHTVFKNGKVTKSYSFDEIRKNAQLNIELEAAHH

Row | Structure (SMILES) | IC50 [3] | solubility kinetic [4] | permeability [5] | viability at 48 h, 1 µM [1] | EC50 (SH-SY5Y [2]) | also measured
1 | NC(=O)c1ccccc1-c1ccccc1C(=O)NCCCCCCCn1cc(-c2cccnc2)nn1 | 87.9 nM |  |  | 65.7% | 289 nM | 
2 | CN(C)Cc1cn(-c2ccccc2C(=O)NCCCCCCCn2cc(-c3cccnc3)nn2)nn1 | 42.4 nM | 200 to 500 µM (≈ 97.5 to 244 µg/mL) |  | 86.6% | 285 nM | 
3 | O=C(O)c1ccccc1-c1ccccc1C(=O)NCCCCCCCn1cc(-c2cccnc2)nn1 | 38.5 nM |  |  | 80.9% | > 500 nM | 
4 | CN1CCN(Cc2cn(-c3ccccc3C(=O)NCCCCCCCn3cc(-c4cccnc4)nn3)nn2)CC1 | 13.6 nM | 200 to 500 µM (≈ 109 to 271 µg/mL) | < 1% | 87.7% | > 10000 nM | inhibition [6]: inactive; Selectivity ratio [7]: 200
5 | O=C(NCCCCCCCn1cc(-c2cccnc2)nn1)c1ccccc1-n1cc(CN(CCO)CCO)nn1 | 73.8 nM | 200 to 500 µM (≈ 110 to 274 µg/mL) |  | 37.8% | > 500 nM | 
6 | N#CN=C(NCCCCCCOc1ccc(Cl)cc1)Nc1ccncc1 [CHS-828] |  |  |  |  |  | Activity (4T1 [8]): Active; Activity [9]: Non-Toxic; half-life [10]: 2.1 h; Activity [11]: Non-Toxic; Activity [12]: Non-Toxic; inhibition (4T1 [13]): Active; Activity (4T1 [14]): Active; Activity [15]: Non-Toxic
7 | CC(C)(C)NCC(O)c1cc(O)cc(O)c1 (configuration not stated) [TERBUTALINE] |  |  | 52.7% |  |  | 

Now from value to molecule, other results behind:

Row | IC50 [3] | solubility kinetic [4] | permeability [5] | Structure (SMILES) | viability at 48 h, 1 µM [1] | EC50 (SH-SY5Y [2]) | also measured
8 | 41.8 nM | 200 to 500 µM (≈ 109 to 272 µg/mL) | < 1% | O=C(NCCCCCCCn1cc(-c2cccnc2)nn1)c1ccccc1-n1cc(CN2CCC(O)CC2)nn1 | 91.7% | > 10000 nM | inhibition [6]: 30%; Selectivity ratio [7]: 200
9 | 24.7 nM | 200 to 500 µM (≈ 114 to 285 µg/mL) |  | CC(C)N1CCN(Cc2cn(-c3ccccc3C(=O)NCCCCCCCn3cc(-c4cccnc4)nn3)nn2)CC1 | 80.2% | > 10000 nM | viability at 10 µM (SH-SY5Y [16]): 64.1%
10 | > 500 nM |  |  | O=C(NCCCCCCCn1cc(-c2ccc[n+]([O-])c2)nn1)c1ccccc1-c1ccccc1 | 103% |  | 
11 |  |  | 20.5% | O=C(/C=C/c1cccnc1)NCCCCC1CCN(C(=O)c2ccccc2)CC1 [DAPORINAD] | 9.7% | 2.5 nM | Activity [17]: Non-Toxic; Activity [18]: Non-Toxic; Activity [19]: Toxic; Activity [20]: Toxic; Kinetic_solubility [21]: Soluble

Reference: ChEMBL document CHEMBL4359872, “Identification of potent triazolylpyridine nicotinamide phosphoribosyltransferase (NAMPT) inhibitors bearing a 1,2,3-triazole tail group” (Eur J Med Chem, 2019)
